Screening results deposited in PubChem by The Scripps Research Institute Molecular Screening Center.
OX1R antag-1: blocks the human orexin 1 receptor; inhibition, % at 6.6 µM; OX1R-expressing cells, FRET antagonist read-out; hit rate 1.8% among 330,000; in the data active = inhibition mostly above about 38%, no sharp cut-off; inactive = mostly below about 40%;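 note: 0% = agonist challenge alone and 100% = reference antagonist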
CHO parental Ca: counter-screen: ATP calcium response change in parental CHO cells | parental CHO-K1, ATP-induced calcium, Fluo-8 fluorescence | inhibition, % at 5.6 µM | hit rate 0.63% among 330,000 | AID 463079;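 active = inhibition above that plate's mean sample inhibition plus 3 SD, cut at about 26% in these data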;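 note: 0% = ATP-challenged DMSO wells and 100% = DMSO wells without ATP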
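Material – parental CHO cells · Reagent – ATP stimulus · Compound – single nominal dose of 5.6 µM per compound · Detection – Fluo-8 fluorescence · Read-out basis – percent inhibition of calcium signal · Controls – ATP-challenged DMSO wells low, unchallenged DMSO wells high · Repeats – no replicates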
OXTR agonist: agonists of human oxytocin receptor; P30559; hit rate 0.32% among 320,000; CHO-OTR cells, Fluo-8 calcium fluorescence; normalized: DMSO 0%, oxytocin 100%; activation, % at 3 µM; AID 2435;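 active = activation above the mean of all tested compounds plus 3 SD, cutoff set per screening run, cut at about 20% in these data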;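 note: peak over basal fluorescence ratio from a 100 s FLIPR kinetic read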
OXTR potentiator: human OXTR potentiation; CHO-OTR cells, Fluo-8 calcium fluorescence, potentiator mode; 0% = oxytocin EC15, 100% = EC100; activation, % at 3 µM; AID 2445; hit rate 0.061% among 320,000;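 active = activation above that plate's cutoff, the mean activation of tested compounds plus 3 SD, cut at about 6.6% in these data, passing the limit was not always enough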;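 note: 100% uses oxytocin at 75 nM as the full agonist control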
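Assay system: CHO-OTR cells, human receptor / Also added: oxytocin at about EC15, sub-maximal agonist stimulus / Dosing: single dose, 3.0 µM nominal final compound concentration / Incubation: 6 min pre-incubation, 100 s read / Technique: Fluo-8 calcium dye fluorescence / Read-out: % activation vs EC15 and EC100 oxytocin / Benchmarks: EC15 oxytocin low, 75 nM oxytocin high / Replicates: singlicate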
OX1R antag-2: blocks the human orexin 1 receptor; CHO/OX1R cells, Fluo-8 calcium fluorescence, orexin A; inhibition, % at 5 µM; hit rate 0.43% among 330,000;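 active = inhibition above its plate's threshold, mean inhibition of all tested compounds on the plate plus 3 SD, cut at about 37% in these data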;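 note: 0% = orexin A challenge wells and 100% = SB-334867-A antagonist wells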
V1aR counter: V1a receptor agonism, counter-screen for OXTR agonists | activation, % at 3 µM | AID 2797 | CHO-V1R cells, Fluo-8 calcium fluorescence, agonist mode; 0% DMSO, 100% 3 nM vasopressin | hit rate 0.25% among 320,000;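 active = activation above the mean activation of all tested compounds plus 3 SD, per screening run, cut at about 20% in these data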;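 note: signal is peak over basal fluorescence ratio across a 100 second FLIPR read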
Target sequence (P37288 whole entry, looked up): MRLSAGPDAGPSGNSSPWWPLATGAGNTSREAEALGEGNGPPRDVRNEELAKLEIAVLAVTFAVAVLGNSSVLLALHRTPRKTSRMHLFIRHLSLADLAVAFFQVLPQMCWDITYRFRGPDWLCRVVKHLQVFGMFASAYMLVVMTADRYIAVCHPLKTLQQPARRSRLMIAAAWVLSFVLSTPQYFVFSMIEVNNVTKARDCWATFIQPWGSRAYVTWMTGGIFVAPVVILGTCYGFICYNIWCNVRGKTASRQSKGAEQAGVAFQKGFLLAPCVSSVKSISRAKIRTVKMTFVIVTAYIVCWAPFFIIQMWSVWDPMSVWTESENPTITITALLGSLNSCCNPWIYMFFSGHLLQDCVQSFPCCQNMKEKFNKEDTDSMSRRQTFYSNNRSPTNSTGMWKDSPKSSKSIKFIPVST
Starred values were filed as active, the others as inactive. A selection: hits, their analogues and other compounds. The true share with any hit is near 2.7%.

SMILES	OX1R antag-1	CHO parental Ca	OXTR agonist	OXTR potentiator	OX1R antag-2	V1aR counter
CC[N+](C)(CC)CCCCOc1ccc2c(c1)C(=O)c1cc(OCCCC[N+](C)(CC)CC)ccc1-2	71*	-16	-1	-4	-1	-1
Oc1ccc2c3c1OC1c4oc5ccccc5c4C[C@@]4(O)[C@@H](C2)N(CC2CC2)CC[C@]314 (stereo partly drawn)	8	-13	3	-3	-9	2
Oc1ccc(-[n+]2c(-c3ccccc3)cc(-c3ccccc3)cc2-c2ccccc2)cc1	20	44*	-1	-2	37	0
CN1CCc2cc3c(c4c2C1Cc1ccccc1-4)OCO3 (stereo not drawn)	74*	-20	0	-6	-26	0
O=C1NC(=O)N(c2ccccc2F)C(=O)/C1=C/c1ccc(Sc2nc3ccccc3[nH]2)o1	17	38	39*	-12	41	28*
O=C(CCN1CCCCC1)Nc1ccc(Br)cc1C(=O)c1ccccc1	-4	-15	-1	-3	-22	1
CN(C)C(=O)Oc1ccc2nnc3ccnn3c2c1	36*	-4	0	0	-6	0
COC(=O)C1=C(c2ccc(OC)c(OC)c2)C[C@@H]2CC[C@H]1N2C(=O)NCCCOC(C)C	2	-8	1	1	-6	-1
CN1C(=O)C(c2ccc([N+](=O)[O-])cc2[N+](=O)[O-])C(=O)N(C)C1=O	44*	-1	1	-15	-13	0
CC1(C)CN=C(Nc2ccc(F)c(Cl)c2)S1	5	-23	16	-14	-36	27*
Cc1onc(-c2c(Cl)cccc2Cl)c1C(=O)Nc1ccc2c(C(F)(F)F)cc(=O)oc2c1	8	3	1	2	-23	1
CC(N)C(=O)OC(C)(C)Cc1ccc(Cl)cc1 (stereo not drawn)	6	-6	4	-3	-7	2
Cc1cc(Cc2c(O)[nH]c(=S)[nH]c2=O)ccc1OC(C)C	5	2	0	-7	-4	0
CCC1(OC(=O)CN)C(=O)OCc2c1cc1n(c2=O)Cc2cc3ccccc3nc2-1 (stereo not drawn)	56*	-13	-1	1	-8	0
Nc1ncc([N+](=O)[O-])s1	36*	-7	11	-4	0	0
Cc1cccc(N=Nc2ccc(N(C)C)cc2)c1	-1	-5	-1	-9	-6	0
CCN(CC)C(=O)c1ccc(NC(=O)c2ccc(-n3cncn3)c([N+](=O)[O-])c2)cc1	64*	-5	0	-3	-15	0
CN1CCc2cc(O)cc3c2[C@H]1Cc1ccc(O)c(O)c1-3	25	11	0	-2	7	0
O=C1/C(=C\c2ccccc2)C2OCC=C3CN4CCC56c7ccccc7N1C5C2C3CC46 (stereo not drawn)	10	-1	20*	-5	-7	14
COC12C(COC(N)=O)C3=C(C(=O)C(C)=C(N)C3=O)N1CC1C2N1C (stereo not drawn)	57*	-6	1	2	4	1
O=C1NC(=O)N(c2ccc3c(c2)OCO3)C(=O)/C1=C\c1ccc(N2CCCCC2)o1	71*	-5	9	-8	-4	12
COc1ccc2[nH]c(C)c(CCNCc3cccnc3)c2c1	0	-5	1	-4	4	2
CC(=O)Nc1ccccc1C(=O)OCc1ccc(C(=O)c2ccccc2)cc1	20	13	3	-9	24	2
O=C1NS(=O)c2cc([N+](=O)[O-])cc([N+](=O)[O-])c21 (stereo not drawn)	67*	-8	0	-3	-1	1
Nc1nonc1C(=O)N/N=C/c1ccc([N+](=O)[O-])o1	75*	-2	0	-15	-6	0
SMILES	OX1R antag-1	CHO parental Ca	OXTR agonist	OXTR potentiator	OX1R antag-2	V1aR counter
C=CCn1c(O)c(N=Nc2c(C)n(C)n(-c3ccccc3)c2=O)c(=O)[nH]c1=S	58	-6	1	6	-8	1
CCOc1ccc(-n2c(O)c(N=Nc3c(C)n(C)n(-c4ccccc4)c3=O)c(=O)[nH]c2=O)cc1	39*	6	-1	-8	-2	0
CN1CC(C(=O)c2cccc(C(F)(F)F)c2)C(c2ccc(Cl)cc2)C1 (stereo not drawn)	9	-12	4	-4	-18	2
CC/C(=C\C=C\[C@@H]1C=C[C@@H]2CCC[C@H]2[C@@H]1C(=O)c1ccc[nH]1)[C@@H]1O[C@@H]([C@@H](C)C(=O)O)CC[C@@H]1C	10	48*	9	-25	25	14
Cc1cccc(NP(=O)(Oc2ccccc2F)Oc2ccccc2F)c1C	20	47*	3	-9	6	3
CC1CCC(C(C)C)C(OC(=O)Cn2c(COc3ccccc3)[n+](C)c3ccccc32)C1 (stereo not drawn)	16	50*	0	-6	36*	-1
Cc1ccc(Sc2ccc(C=C3C(=O)N(C)C(=O)N(C)C3=O)o2)cc1	3	-7	0	3	0	0
CN1CCN(c2ccc([N+](=O)[O-])c(N3CCCCC3)c2)CC1	24	2	1	-2	-9	0
CC1CN(c2ccc([N+](=O)[O-])c3cccnc23)CC(C)N1 (stereo not drawn)	79*	5	1	-10	-24	0
N/C(=N\[N+](=O)[O-])N/N=C/c1ccc(O)cc1	10	1	1	4	-8	1
C[C@]12CCC3C(CC[C@H]4C[C@@H](O)CC[C@]34C)C1CCC2=O (stereo partly drawn)	12	-18	1	-3	-8	1
C=CC[C@@H](CC/C=C/C=C/CC/C=C\[C@@H]1CSC([C@@H]2C[C@@H]2C)=N1)OC	5	-24	0	-3	-12	0
Cc1ccc2c(c1N)C(=O)c1ccccc1C2=O	40*	4	6	-8	19	5
O=C(C[N+]12CCC(CC1)C(CO)C2)c1ccc([N+](=O)[O-])cc1 (stereo not drawn)	59*	-4	0	-19	-6	1
Cn1c(O)c(C=NCCN2CCNCC2)c(=O)[nH]c1=O	5	5	1	-4	-22	2
CC[C@@]1(O)C(=O)OCc2c1cc1n(c2=O)Cc2cc3ccccc3nc2-1	55	-8	-1	-9	-5	-1
COC(=O)C1=C(c2cccc(OCc3ccccc3)c2)C[C@@H]2CC[C@H]1N2C(=O)NCc1ccc2[nH]ccc2c1	12	-6	1	-6	20	1
O=C(O)CC1OCC=C2CN3CCC45c6ccccc6NC4C1C2CC35 (stereo not drawn)	6	-18	1	4	-5	0
